Measured values from ChEMBL document CHEMBL5346861, “Designing quinoline-isoniazid hybrids as potent anti-tubercular agents inhibiting mycolic acid biosynthesis” (Eur J Med Chem, 2022).
Values after ≈ are worked out from the molar mass of the structure shown. Active and inactive are the calls of the source. No cut-off for these calls is given here.

How the values were obtained:
[1] = test system: Mycobacterium tuberculosis; assay: Antimycobacterial activity against Mycobacterium tuberculosis mc2 6230 assessed as inhibition of bacterial growth measured after 7 days by broth dilution method; assay type: functional; details: mc2 6230, 168 h, time 7 day
Summary of the method: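 Pantothenate auxotroph carrying empty pMV261. 2-fold serial dilutions, 37 °C, no agitation, 7 days. MIC99 is the lowest concentration with no turbidity change. DMSO vehicle control.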

[2] = test system: Mycobacteroides abscessus; assay: Antimycobacterial activity against Mycobacterium abscessus CIP104536 smooth variant assessed as inhibition of bacterial growth measured after 4 days by broth dilution method; assay type: functional; details: CIP104536, 96 h, time 4 day
Summary of the method: (§1)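 MIC99 by CLSI broth 2-fold serial dilution in CaMHB. Inoculum 5.10⁶ CFU/mL. Incubated at 30 °C and read by turbidity after 4 days. DMSO vehicle control, INH reference.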

Mycobacterium marinum = assay: Antimycobacterial activity against Mycobacterium marinum M strain assessed as inhibition of bacterial growth measured after 6 days by broth dilution method; assay type: functional; details: 144 h, time 6 day
Summary of the method: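 MIC99 by 2-fold serial broth dilution in 7H9 with 10% OADC and 0.025% tyloxapol. Inoculum 5.10⁶ CFU/mL. Incubated without agitation at 30 °C, scored for no turbidity change after 6 days. DMSO vehicle control.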

[3] = test system: Mycobacteroides abscessus; assay: Antimycobacterial activity against Mycobacterium abscessus CIP104536 rough variant assessed as inhibition of bacterial growth measured after 4 days by broth dilution method; assay type: functional; details: CIP104536, 96 h, time 4 day; summary of the method: as §1
[4] = test system: Mycobacterium tuberculosis; assay: Antimycobacterial activity against Mycobacterium tuberculosis mc2 6230 assessed as reduction in log10 CFU at 20 times of MIC measured after 6 days by time-killing kinetics assay; assay type: functional; details: time 6 day
Summary of the method: (§2)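 Exposed to 1x, 5x or 20x MIC at 37 °C for up to 6 days. Serial dilutions plated on 7H10/OADC/pantothenate and colonies counted after 3 weeks. Mean of four independent experiments in technical triplicate, with SD. DMSO negative control.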

[5] = test system: Mycobacterium tuberculosis; assay: Inhibition of mycolic acid biosynthesis in Mycobacterium tuberculosis mc2 6230 assessed as decrease in methoxy-mycolic acid incubated for 15 mins followed by 14C-labeled acetate addition measured after 7 hrs by TLC analysis; assay type: functional, organism-based; details: time 435.0 min
[6] = test system: Mycobacterium tuberculosis; assay: Inhibition of mycolic acid biosynthesis in Mycobacterium tuberculosis mc2 6230 assessed as decrease in keto-mycolic acid at 1.25 ug/ml incubated for 15 mins followed by 14C-labeled acetate addition measured after 7 hrs by TLC analysis; assay type: functional, organism-based; details: dose 1.25 µg/ml, time 435.0 min
[7] = Cytotoxicity against human THP-1 cells assessed as reduction in cell viability measured after 72 hrs by resazurin staining based analysis; assay type: toxicity
Summary of the method: (§3)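 THP-1 monocytes differentiated with 20 ng/mL PMA for 48 hrs at 1×10^5 cells/well. Compounds added by serial dilution from 100 µg/mL for 24 or 72 hrs at 37 °C and 5% CO₂. Resazurin 10% for 4 hrs, fluorescence at ex 540/em 590 nm. Mean of three independent experiments in triplicate. INH and RFB reference drugs.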

[8] = test system: Mycobacterium tuberculosis; assay: Inhibition of fatty acid methyl esters production in Mycobacterium tuberculosis mc2 6230 incubated for 15 mins followed by 14C-labeled acetate addition measured after 7 hrs by TLC analysis; assay type: functional; details: time 435.0 min
[9] = Cytotoxicity against human THP-1 cells assessed as reduction in cell viability measured after 24 hrs by resazurin staining based analysis; assay type: toxicity; summary of the method: as §3
[10] = test system: Mycobacterium tuberculosis; assay: Inhibition of mycolic acid biosynthesis in Mycobacterium tuberculosis mc2 6230 assessed as decrease in methoxy-mycolic acid at 1.25 ug/ml incubated for 15 mins followed by 14C-labeled acetate addition measured after 7 hrs by TLC analysis; assay type: functional, organism-based; details: dose 1.25 µg/ml, time 435.0 min
[11] = test system: Mycobacterium tuberculosis; assay: Antimycobacterial activity against Mycobacterium tuberculosis mc2 6230 assessed as reduction in log10 CFU at 1 time of MIC measured after 6 days by time-killing kinetics assay; assay type: functional, organism-based; details: time 6.0 day; summary of the method: as §2
[12] = test system: Mycobacterium tuberculosis; assay: Inhibition of mycolic acid biosynthesis in Mycobacterium tuberculosis mc2 6230 assessed as decrease in alpha-mycolic acid at 1.25 ug/ml incubated for 15 mins followed by 14C-labeled acetate addition measured after 7 hrs by TLC analysis; assay type: functional, organism-based; details: dose 1.25 µg/ml, time 435.0 min
[13] = test system: Mycobacterium tuberculosis; assay: Inhibition of mycolic acid biosynthesis in Mycobacterium tuberculosis mc2 6230 assessed as decrease in keto-mycolic acid incubated for 15 mins followed by 14C-labeled acetate addition measured after 7 hrs by TLC analysis; assay type: functional, organism-based; details: time 435.0 min
[14] = test system: Mycobacterium tuberculosis; assay: Antimycobacterial activity against Mycobacterium tuberculosis mc2 6230 assessed as reduction in log10 CFU at 5 times of MIC measured after 3 days by time-killing kinetics assay; assay type: functional; details: time 3 day; summary of the method: as §2
[15] = test system: Mycobacterium tuberculosis; assay: Inhibition of mycolic acid biosynthesis in Mycobacterium tuberculosis mc2 6230 assessed as decrease in alpha-mycolic acid incubated for 15 mins followed by 14C-labeled acetate addition measured after 7 hrs by TLC analysis; assay type: functional, organism-based; details: time 435.0 min
[16] = test system: Mycobacterium tuberculosis; assay: Antimycobacterial activity against Mycobacterium tuberculosis mc2 6230 assessed as inhibition of bacterial growth at 1 ug/ml measured after 7 days by broth dilution method; assay type: functional, organism-based; details: dose 1.0 µg/ml, time 7.0 day
Vero = assay: Cytotoxicity against African green monkey Vero cells assessed as reduction in cell viability measured after 24 hrs by resazurin staining based analysis; assay type: toxicity; details: chlorocebus sabaeus
Summary of the method: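 Vero cells in RPMI 1640 with 10% FCS, 2×10^4 cells/well, adhered overnight at 37 °C and 5% CO₂. Compounds added at 100 to 0.78 µg/mL for 24 hrs. 10% resazurin added for 4 hrs, fluorescence read at ex 540/em 590 nm.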

Compound	MIC [1]	MIC [2]	MIC (Mycobacterium marinum)	MIC [3]	other results
O=C(N/N=C/c1ccc(OCc2cn(CCCNc3ccnc4cc(Cl)ccc34)nn2)cc1)c1cccnc1	> 200 mg/L	–	–	–	–
COc1cc(/C=N/NC(=O)c2cnccn2)ccc1OCc1cn(CCCNc2ccnc3cc(Cl)ccc23)nn1	> 200 mg/L	–	–	–	–
O=Cc1ccccc1-n1cc(CN2CCN(c3ccnc4cc(Cl)ccc34)CC2)nn1	100 mg/L (≈ 231 µM)	> 200 mg/L	> 200 mg/L	> 200 mg/L	–
O=C(N/N=C/c1ccc(OCc2cn(-c3ccnc4cc(Cl)ccc34)nn2)cc1)c1cnccn1	> 200 mg/L	–	–	–	–
O=C(N/N=C/c1ccccc1-n1cc(CN2CCN(c3ccnc4cc(Cl)ccc34)CC2)nn1)c1ccncc1	0.25 mg/L (≈ 0.453 µM)	> 200 mg/L	50 mg/L (≈ 90.6 µM)	> 200 mg/L	Activity [4]: ~3 log10CFU/ml; inhibition [5]: Dose-Dependent Effect; inhibition [6]: Active; CC50 at 72 h [7]: 18 mg/L (≈ 32.6 µM); inhibition [8]: inactive; CC50 at 24 h [9]: 13 mg/L (≈ 23.5 µM); inhibition [10]: Active; Activity [11]: Active; inhibition [12]: Active; inhibition [13]: Dose-Dependent Effect; Activity [14]: 2 log10CFU/ml; inhibition [15]: Dose-Dependent Effect; Activity [16]: Active
O=C(N/N=C/c1ccc(OCc2cn(CCCNc3ccnc4cc(Cl)ccc34)nn2)cc1)c1ccncc1	0.5 mg/L (≈ 0.924 µM)	> 200 mg/L	50 mg/L (≈ 92.4 µM)	> 200 mg/L	Activity [4]: ~3 log10CFU/ml; Activity (Vero): Non-Toxic; CC50 at 72 h [7]: 67 mg/L (≈ 124 µM); CC50 at 24 h [9]: > 100 mg/L; Activity [11]: Active; Activity [14]: 2 log10CFU/ml; Activity [16]: Active
O=C(N/N=C/c1ccc(OCc2cn(CCCNc3ccnc4cc(Cl)ccc34)nn2)cc1)c1cnccn1	> 200 mg/L	–	–	–	–
COc1cc(/C=N/NC(=O)c2cccnc2)ccc1OCc1cn(-c2ccnc3cc(Cl)ccc23)nn1	> 200 mg/L	–	–	–	–
NNC(=O)c1ccncc1 [ISONIAZID]	0.05 mg/L (≈ 0.365 µM)	> 200 mg/L	25 mg/L (≈ 182 µM)	> 200 mg/L	inhibition [5]: Dose-Dependent Effect; inhibition [13]: Dose-Dependent Effect; inhibition [15]: Dose-Dependent Effect
Clc1ccc2c(N3CCNCC3)ccnc2c1	92 mg/L (≈ 371 µM)	–	–	–	–
O=Cc1ccc(OCc2cn(CCNc3ccnc4cc(Cl)ccc34)nn2)cc1	> 200 mg/L	–	–	–	–
COc1cc(C=O)ccc1OCc1cn(CCNc2ccnc3cc(Cl)ccc23)nn1	> 200 mg/L	–	–	–	–
O=Cc1ccc(OCc2cn(CCCNc3ccnc4cc(Cl)ccc34)nn2)cc1	50 mg/L (≈ 119 µM)	> 200 mg/L	200 mg/L (≈ 474 µM)	> 200 mg/L	–
COc1cc(/C=N/NC(=O)c2cccnc2)ccc1OCc1cn(CCCNc2ccnc3cc(Cl)ccc23)nn1	> 200 mg/L	–	–	–	–
O=C(N/N=C/c1ccc(OCc2cn(CCNc3ccnc4cc(Cl)ccc34)nn2)cc1)c1ccncc1	0.5 mg/L (≈ 0.949 µM)	> 200 mg/L	200 mg/L (≈ 380 µM)	> 200 mg/L	Activity [4]: ~3 log10CFU/ml; Activity (Vero): Non-Toxic; CC50 at 72 h [7]: 34 mg/L (≈ 64.5 µM); CC50 at 24 h [9]: > 100 mg/L; Activity [11]: Active; Activity [14]: 2 log10CFU/ml; Activity [16]: Active
O=C(N/N=C/c1ccccc1-n1cc(CN2CCN(c3ccnc4cc(Cl)ccc34)CC2)nn1)c1cnccn1	> 200 mg/L	–	–	–	–
